The results in this text go back to ChEMBL document CHEMBL4270616, “Asymmetrical meta-methoxylated diarylpentanoids: Rational design, synthesis and anti-cancer evaluation in-vitro” (Eur J Med Chem, 2018).

Experiment [1] in a line: Cytotoxicity against human EJ28 cells assessed as inhibition of cell proliferation at 20 uM after 72 hrs by MTT assay relative to control. In kind it is functional. The following applies: EJ-28, 72 h. A digest of the protocol:
(§1)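 Single-concentration screen at 20 μM with 72 h exposure in DMEM with 10% FBS, final DMSO 0.1%. Read-out was MTT (5 mg/mL, 4 h, 37°C), DMSO solubilisation and absorbance at 570 nm, expressed as percent inhibition. Lines reaching a threshold percentage went on to IC50 determination.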
On the technique in general: Tetrazolium assays rely on reduction of a dye to a coloured formazan, in cell work by metabolically active cells.

Experiment [2] is described as follows: Cytotoxicity against human EJ28 cells after 72 hrs by MTT assay. It counts as functional, cell-based. The following applies: EJ-28, 72 h. In a few lines: (§2)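 Tumour lines kept in DMEM with 10% FBS and 1% penicillin/streptomycin at 37°C, 5% CO2. Seeded at 1500-5000 cells/well by doubling time and size, 24 h, then compound in DMSO-containing medium (final DMSO 0.1%) for 72 h. MTT (5 mg/mL) 4 h at 37°C, DMSO solubilisation, absorbance at 570 nm.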

Experiment [3] concerns NHDF. Nature of the experiment: Cytotoxicity against NHDF after 72 hrs by MTT assay. In kind it is cell-based. The following applies: Homo sapiens. In a few lines: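 NHDF grown in DMEM with 5% FBS at 37°C, 5% CO2. Seeded at 1500-5000 cells/well, 24 h, then compound added in DMSO-containing medium (final DMSO 0.1%) for 72 h. MTT (5 mg/mL in medium) added for 4 h at 37°C, formazan dissolved in DMSO, absorbance read at 570 nm.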

In experiment [4] the test system is MCF7. Nature of the experiment: Cytotoxicity against human MCF7 cells assessed as inhibition of cell proliferation at 20 uM after 72 hrs by MTT assay relative to control. In kind it is functional. The following applies: MCF7, 72 h. In a few lines:
as §1

Experiment [5] has as its system MCF7. Nature of the experiment: Cytotoxicity against human MCF7 cells after 72 hrs by MTT assay. In kind it is functional, cell-based. The following applies: MCF7, 72 h. In a few lines: as §2
Experiment [6] deals with HT-1080. Nature of the experiment: Cytotoxicity against human HT1080 cells after 72 hrs by MTT assay. The following applies: HT-1080, 72 h. In kind it is functional, cell-based. A digest of the protocol: as §2
Experiment [7] relates to SW-620. Nature of the experiment: Cytotoxicity against human SW620 cells assessed as inhibition of cell proliferation at 20 uM after 72 hrs by MTT assay relative to control. The following applies: SW-620, 72 h. It counts as functional. In a few lines: as §1
The test system of experiment [8] is A549. Nature of the experiment: Cytotoxicity against human A549 cells after 72 hrs by MTT assay. In kind it is functional, cell-based. The following applies: A549, 72 h. A digest of the protocol: as §2
The test system of experiment [9] is A549. Nature of the experiment: Cytotoxicity against human A549 cells assessed as inhibition of cell proliferation at 20 uM after 72 hrs by MTT assay relative to control. In kind it is functional. The following applies: A549, 72 h. A digest of the protocol: as §1
The test system of experiment [10] is SW-620. Nature of the experiment: Cytotoxicity against human SW620 cells after 72 hrs by MTT assay. It counts as functional, cell-based. The following applies: SW-620, 72 h. A digest of the protocol: as §2
In experiment [11] the test system is HT-1080. Nature of the experiment: Cytotoxicity against human HT1080 cells assessed as inhibition of cell proliferation at 20 uM after 72 hrs by MTT assay relative to control. It counts as functional. The following applies: HT-1080, 72 h. In a few lines:
as §1

Each structure is given as a SMILES string.

What is called inhibition is the drop in the measured response relative to a control, in per cent. The term IC50 denotes the concentration that inhibits the measured activity by half. Read a high IC50 as weaker potency. For the molecule `COc1ccc(/C=C2\CCC/C(=C\c3ccccc3Br)C2=O)cc1OC`, the inhibition at 20 µM in experiment [1], in [4], in experiment [7], in [9] and in experiment [11] was greater than 50% each time. The IC50 was 7.4 µM in experiment [2]; 21.8 µM in experiment [3]; 9.5 µM in [5]; 8.4 µM in [6]; greater than 20 µM in experiment [8]; 5.3 µM in experiment [10].

`COc1ccc(/C=C2\CCC/C(=C\c3ccc(OC)c(OC)c3)C2=O)cc1`: the inhibition at 20 µM in [1], in experiment [4], in [7], in experiment [9] and in experiment [11] was greater than 50% each time. For the same molecule, the half-inhibitory concentration (IC50) in experiment [2] was 8.4 µM; in experiment [3], 30.9 µM; in experiment [5] it was 7.8 µM; in experiment [6] it was 7.2 µM; in experiment [8], greater than 20 µM; in experiment [10], 6.6 µM.

With `COc1cccc(/C=C2\CCC/C(=C\c3cccc(OC)c3OC)C2=O)c1OC`, the inhibition at 20 µM in [1], in [4], in [7], in [9] and in experiment [11] was greater than 50% throughout. Further, the IC50 came to 8.4 µM in [2]; 31 µM in experiment [3]; 5 µM in experiment [5]; 6.1 µM in [6]; 11.4 µM in experiment [8]; 8.3 µM in experiment [10].

For the molecule `COc1ccc(/C=C2\CCC/C(=C\c3ccc(Cl)cc3Cl)C2=O)cc1OC`, the inhibition at 20 µM in [1], in experiment [4], in experiment [7], in experiment [9] and in experiment [11] was greater than 50% in each case. The IC50 in experiment [2] is 12.4 µM; in [3] it was greater than 50 µM; in experiment [5], 16.2 µM; in [6], 10.5 µM; in experiment [8], greater than 20 µM; in experiment [10] it was 10.3 µM.

Consider `COc1cccc(/C=C2\CCC/C(=C\c3ccc(Cl)cc3Cl)C2=O)c1OC`, for which the inhibition at 20 µM in experiment [1], in experiment [4], in experiment [7], in experiment [9] and in [11] was greater than 50% in each case. Further, the IC50 in [2] was greater than 20 µM; in [3], 49.2 µM; in experiment [5], greater than 20 µM; in experiment [6] it was greater than 20 µM; in [8], greater than 20 µM; in experiment [10], 16.3 µM.
